Measured values: ChEMBL document CHEMBL3352689 (J Med Chem, 2014)

Tests used:
[1] = target: Collagenase 3 (Homo sapiens, UniProt P45452); test: Inhibition of human recombinant MMP13 using Cy3-PLGLK(Cy5Q)AR-NH2 as substrate after 40 mins by spectrofluorimetry
[2] = tested on: Rattus norvegicus; test: Intrinsic clearance in iv dosed rat; type: ADME, organism-based; settings: in vivo
[3] = tested on: Liver microsome; test: Metabolic stability in rat liver microsomes; type: ADME
In short: (§1)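 The free acid was incubated with hepatic microsomes of each species. Stability is reported as clearance in μL/min/mg microsomal protein.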

[4] = tested on: Macaca fascicularis; test: Tmax in monkey at 1 mg/kg, po; settings: cynomolgus monkey, in vivo
[5] = AUC in rat at 10 mg/kg, po; type: ADME, organism-based; parameters: dose 10 mg/kg, route oral; settings: plasma
In short: (§2)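 Three male animals per species. The sodium salt was given as a single oral dose in 0.5% methyl cellulose. Plasma Tmax, Cmax, AUC and oral bioavailability were derived.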

[6] = AUC in dog at 10 mg/kg, po; type: ADME, organism-based, Canis lupus familiaris; parameters: dose 10 mg/kg, route oral; settings: plasma; in short: as §2
[7] = Cmax in dog at 10 mg/kg, po; type: ADME, organism-based, Canis lupus familiaris; parameters: dose 10 mg/kg, route oral; settings: in vivo; in short: as §2
[8] = tested on: Macaca fascicularis; test: Total clearance in monkey at 1 mg/kg, iv; settings: cynomolgus monkey, in vivo
[9] = Cmax in rat at 10 mg/kg, po; type: ADME, organism-based; parameters: dose 10 mg/kg, route oral; settings: in vivo; in short: as §2
[10] = AUC in rabbit at 10 mg/kg, po; type: ADME, organism-based, Oryctolagus cuniculus; parameters: dose 10 mg/kg, route oral; settings: plasma; in short: as §2
[11] = Volume of distribution at steady state in rabbit at 0.1 mg/kg, iv; settings: in vivo, read-out: Vdss
[12] = Tmax in guinea pig at 3 mg/kg, po; type: ADME, organism-based, Cavia porcellus; parameters: dose 3 mg/kg, route oral; settings: in vivo; in short: as §2
[13] = Tmax in rat at 10 mg/kg, po; type: ADME, organism-based; parameters: dose 10 mg/kg, route oral; settings: in vivo; in short: as §2
[14] = tested on: Rattus norvegicus; test: Toxicity in rat at 200 mg/kg/day; type: organism-based; settings: in vivo
[15] = tested on: Liver microsome; test: Metabolic stability in human liver microsomes; type: ADME; in short: as §1
[16] = Total clearance in rat at 1 mg/kg, iv; type: ADME, organism-based; parameters: dose 1 mg/kg, route intravenous; settings: in vivo
In short: (§3)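 Three male animals per species. Dosing was intravenous, with the compound in DMA/PEG400 or DMSO. Steady-state volume of distribution and total body clearance were derived from plasma levels.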

[17] = Total clearance in dog at 1 mg/kg, iv; type: ADME, organism-based, Canis lupus familiaris; parameters: dose 1 mg/kg, route intravenous; settings: in vivo; in short: as §3
[18] = AUC in guinea pig at 3 mg/kg, po; type: ADME, organism-based, Cavia porcellus; parameters: dose 3 mg/kg, route oral; settings: plasma; in short: as §2
[19] = tested on: Cavia porcellus; test: Oral bioavailability in guinea pig assessed as 4-[2-({6-Fluoro-2-[({[3-(methyloxy)phenyl]methyl}amino)-carbonyl]-4-oxo-3,4-dihydroquinazolin-5-yl}oxy)ethyl]-benzoic acid at 3 mg/kg; type: ADME, organism-based; settings: in vivo
In short: (§4)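 The free-acid form was dosed orally in 0.5% methyl cellulose at 3 mg/kg to three male animals. Oral bioavailability was calculated.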

[20] = Oral bioavailability in rabbit at 10 mg/kg; type: ADME, organism-based, Oryctolagus cuniculus; settings: in vivo; in short: as §2
[21] = tested on: Macaca fascicularis; test: Cmax in monkey at 1 mg/kg, po; settings: cynomolgus monkey, in vivo
[22] = Oral bioavailability in guinea pig at 3 mg/kg; type: ADME, organism-based, Cavia porcellus; settings: in vivo; in short: as §2
[23] = tested on: Macaca fascicularis; test: AUC in monkey at 1 mg/kg, po; settings: cynomolgus monkey, plasma
[24] = tested on: Macaca fascicularis; test: Oral bioavailability in monkey assessed as 4-[2-({6-Fluoro-2-[({[3-(methyloxy)phenyl]methyl}amino)-carbonyl]-4-oxo-3,4-dihydroquinazolin-5-yl}oxy)ethyl]-benzoic acid at 3 mg/kg; settings: cynomolgus monkey, in vivo
[25] = Volume of distribution at steady state in dog at 1 mg/kg, iv; type: ADME, organism-based, Canis lupus familiaris; parameters: dose 1 mg/kg, route intravenous; settings: in vivo, read-out: Vdss; in short: as §3
[26] = tested on: Rattus norvegicus; test: Oral bioavailability in rat assessed as 4-[2-({6-Fluoro-2-[({[3-(methyloxy)phenyl]methyl}amino)-carbonyl]-4-oxo-3,4-dihydroquinazolin-5-yl}oxy)ethyl]-benzoic acid at 3 mg/kg; type: ADME, organism-based; settings: in vivo; in short: as §4
[27] = Total clearance in guinea pig at 1 mg/kg, iv; type: ADME, organism-based, Cavia porcellus; parameters: dose 1 mg/kg, route intravenous; settings: in vivo; in short: as §3
[28] = Volume of distribution at steady state in rat at 1 mg/kg, iv; type: ADME, organism-based; parameters: dose 1 mg/kg, route intravenous; settings: in vivo, read-out: Vdss; in short: as §3
[29] = Metabolic stability in rabbit liver microsomes; type: ADME, Oryctolagus cuniculus; in short: as §1
[30] = Cmax in rabbit at 10 mg/kg, po; type: ADME, organism-based, Oryctolagus cuniculus; parameters: dose 10 mg/kg, route oral; settings: in vivo; in short: as §2
[31] = Volume of distribution at steady state in guinea pig at 1 mg/kg, iv; type: ADME, organism-based, Cavia porcellus; parameters: dose 1 mg/kg, route intravenous; settings: in vivo, read-out: Vdss; in short: as §3
[32] = Oral bioavailability in rat at 10 mg/kg; type: ADME, organism-based; settings: in vivo; in short: as §2
[33] = tested on: Macaca fascicularis; test: Oral bioavailability in monkey at 1 mg/kg; settings: cynomolgus monkey, in vivo
[34] = Total clearance in rabbit at 0.1 mg/kg, iv; settings: in vivo
[35] = Oral bioavailability in dog at 10 mg/kg; type: ADME, organism-based, Canis lupus familiaris; settings: in vivo; in short: as §2
[36] = Tmax in dog at 10 mg/kg, po; type: ADME, organism-based, Canis lupus familiaris; parameters: dose 10 mg/kg, route oral; settings: in vivo; in short: as §2
[37] = tested on: Liver; test: Metabolic stability in guinea pig liver microsomes; type: ADME, Cavia porcellus; in short: as §1
[38] = Tmax in rabbit at 10 mg/kg, po; type: ADME, organism-based, Oryctolagus cuniculus; parameters: dose 10 mg/kg, route oral; settings: in vivo; in short: as §2
[39] = Cmax in guinea pig at 3 mg/kg, po; type: ADME, organism-based, Cavia porcellus; parameters: dose 3 mg/kg, route oral; settings: in vivo; in short: as §2
[40] = tested on: Macaca fascicularis; test: Volume of distribution at steady state in monkey at 1 mg/kg, iv; settings: cynomolgus monkey, in vivo, read-out: Vdss
[41] = tested on: Oryctolagus cuniculus; test: Oral bioavailability in rabbit assessed as 4-[2-({6-Fluoro-2-[({[3-(methyloxy)phenyl]methyl}amino)-carbonyl]-4-oxo-3,4-dihydroquinazolin-5-yl}oxy)ethyl]-benzoic acid at 1 mg/kg; type: ADME, organism-based; settings: in vivo
In short: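 Rabbits, three males, received the free-acid form orally in 0.5% methyl cellulose at 1 mg/kg. Oral bioavailability was calculated.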

[42] = Metabolic stability in cynomolgus monkey liver microsomes
[43] = tested on: Canis familiaris; test: Oral bioavailability in dog assessed as 4-[2-({6-Fluoro-2-[({[3-(methyloxy)phenyl]methyl}amino)-carbonyl]-4-oxo-3,4-dihydroquinazolin-5-yl}oxy)ethyl]-benzoic acid at 3 mg/kg; type: ADME, organism-based, Canis lupus familiaris; settings: in vivo; in short: as §4

COc1cccc(CNC(=O)c2nc3cccc(COCc4ccccc4)c3c(=O)[nH]2)c1
IC50 [1]: 1.7 nM

COc1cccc(CNC(=O)c2nc3ccc(F)c(OCCc4ccc(N)cc4)c3c(=O)[nH]2)c1
CL [2]: 233 mL/min/kg | IC50 [1]: 0.03 nM | Microsomal clearance [3]: 140 µL/min/mg

COc1cccc(CNC(=O)c2nc3ccc(C(F)(F)F)cc3c(=O)[nH]2)c1
IC50 [1]: 97 nM

COc1cccc(CNC(=O)c2nc3ccc(F)c(OCCc4ccc(F)cc4)c3c(=O)[nH]2)c1
CL [2]: 28.3 mL/min/kg | IC50 [1]: 0.15 nM | Microsomal clearance [3]: 180 µL/min/mg

COc1cccc(CNC(=O)c2nc3cccc(OCCCc4ccccc4)c3c(=O)[nH]2)c1
IC50 [1]: 0.52 nM

COc1cccc(CNC(=O)c2nc3ccc(SC)cc3c(=O)[nH]2)c1
IC50 [1]: 1.8 nM

COc1cccc(CNC(=O)c2nc3ccc(OCc4ccccc4)cc3c(=O)[nH]2)c1
IC50 [1]: 110 nM

COc1cccc(CNC(=O)c2nc3cccc(CN(C)Cc4ccccc4)c3c(=O)[nH]2)c1
IC50 [1]: 16 nM

COc1cccc(CNC(=O)c2nc3cc(OC)ccc3c(=O)[nH]2)c1
IC50 [1]: 2200 nM

COc1cccc(CNC(=O)c2nc3ccc(-c4ccccc4)cc3c(=O)[nH]2)c1
IC50 [1]: 9.8 nM

COc1cccc(CNC(=O)c2nc3cccc(CCCc4ccccc4)c3c(=O)[nH]2)c1
IC50 [1]: 2.9 nM

COc1cccc(CNC(=O)c2nc3ccc(F)c(OCCc4ccccc4)c3c(=O)[nH]2)c1
CL [2]: 17 mL/min/kg | IC50 [1]: 0.04 nM | Microsomal clearance [3]: 150 µL/min/mg

COc1cccc(CNC(=O)c2nc3ccc(OC(F)(F)F)cc3c(=O)[nH]2)c1
IC50 [1]: 27 nM

COc1cccc(CNC(=O)c2nc3c(OC)cccc3c(=O)[nH]2)c1
IC50 [1]: > 10000 nM

COc1cccc(CNC(=O)c2nc3cccc(SCCc4ccccc4)c3c(=O)[nH]2)c1
IC50 [1]: 9.7 nM

COc1cccc(CNC(=O)c2nc3cccc(OCCOCc4ccccc4)c3c(=O)[nH]2)c1
IC50 [1]: 1.6 nM

COc1cccc(CNC(=O)c2nc3cccc(OC)c3c(=O)[nH]2)c1
IC50 [1]: 25 nM

COc1cccc(CNC(=O)c2nc3cccc(C#N)c3c(=O)[nH]2)c1
IC50 [1]: 8.6 nM

COc1cccc(CNC(=O)c2nc3ccc(F)c(OCCc4ccc(C(=O)[O-])cc4)c3c(=O)[nH]2)c1.[Na+]
Tmax [4]: 2.8 h | AUC [5]: 1600 ng·h/mL | AUC [6]: 31800 ng·h/mL | Cmax [7]: 3870 ng/mL | clearance [8]: 20.9 mL/min/kg | Cmax [9]: 439 ng/mL | AUC [10]: 15700 ng·h/mL | Vd [11]: 1.14 L/kg | Tmax [12]: 0.5 h | Tmax [13]: 0.25 h | Activity [14]: Non-toxic | Stability [15]: 3 µL/min/mg | clearance [16]: 34.6 mL/min/kg | clearance [17]: 3.08 mL/min/kg | AUC [18]: 1410 ng·h/mL | F [19]: 6.3% | bioavailability [20]: 35% | Cmax [21]: 45 ng/mL | bioavailability [22]: 74% | AUC [23]: 456 ng·h/mL | F [24]: 1.5% | Vd [25]: 0.731 L/kg | F [26]: 4.9% | clearance [27]: 26.9 mL/min/kg | Vd [28]: 0.995 L/kg | Stability [29]: 3 µL/min/mg | Cmax [30]: 2290 ng/mL | Vd [31]: 5.39 L/kg | bioavailability [32]: 23% | bioavailability [33]: 45% | clearance [34]: 3.7 mL/min/kg | bioavailability [35]: 58% | Tmax [36]: 1.7 h | Stability [37]: 1 µL/min/mg | Tmax [38]: 1.8 h | Cmax [39]: 439 ng/mL | Vd [40]: 7.03 L/kg | F [41]: 11% | Stability [42]: 2 µL/min/mg | F [43]: 3%

COc1cccc(CNC(=O)c2nc3cccc(OCCC4CCCCC4)c3c(=O)[nH]2)c1
IC50 [1]: 0.99 nM

COc1cccc(CNC(=O)c2nc3cccc(OCCc4ccccc4)c3c(=O)[nH]2)c1
CL [2]: 28.3 mL/min/kg | IC50 [1]: 0.69 nM | Microsomal clearance [3]: 170 µL/min/mg

COc1cccc(CNC(=O)c2nc3cccc(CC(=O)Nc4ccccc4)c3c(=O)[nH]2)c1
IC50 [1]: 0.16 nM

CCOc1ccc2nc(C(=O)NCc3cccc(OC)c3)[nH]c(=O)c2c1
IC50 [1]: 2.4 nM

COc1cccc(CNC(=O)c2nc3cccc(F)c3c(=O)[nH]2)c1
IC50 [1]: 5 nM

COc1cccc(CNC(=O)c2nc3cccc(OCCN4CCCCC4)c3c(=O)[nH]2)c1
IC50 [1]: 34 nM

COc1cccc(CNC(=O)c2nc3ccc(F)cc3c(=O)[nH]2)c1
IC50 [1]: 11 nM

COc1cccc(CNC(=O)c2nc3cccc(NCCc4ccccc4)c3c(=O)[nH]2)c1
IC50 [1]: 4.3 nM

COc1cccc(CNC(=O)c2nc3ccc(OC)cc3c(=O)[nH]2)c1
IC50 [1]: 4 nM

COc1cccc(CNC(=O)c2nc3cccc(OCc4ccccc4)c3c(=O)[nH]2)c1
IC50 [1]: 0.31 nM

COc1cccc(CNC(=O)c2nc3cccc(Oc4ccccc4)c3c(=O)[nH]2)c1
IC50 [1]: 0.53 nM

COc1cccc(CNC(=O)c2nc3ccc(S(C)(=O)=O)cc3c(=O)[nH]2)c1
IC50 [1]: 23 nM

COc1cccc(CNC(=O)c2nc3ccc(C#N)cc3c(=O)[nH]2)c1
IC50 [1]: 6.3 nM

COc1cccc(CNC(=O)c2nc3cccc(-c4ccccc4)c3c(=O)[nH]2)c1
IC50 [1]: 2.2 nM
